From ChEMBL document CHEMBL4251717, “Bioactive α-Pyrone Derivatives from the Endolichenic Fungus Dothideomycetes sp. EL003334” (J Nat Prod, 2018) come the findings set out here.

Data set [1] relates to BV-2. The experiment in a line: Inhibition of COX2 protein expression level in LPS-induced […] BV2 cells preincubated for 3 hrs followed by LPS stimulation measured after 24 hrs by Western blot analysis. It is filed as functional, cell-based. The method in brief:
(§1)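 BV2 cells pretreated 3 h with compound, then LPS (1 μg/mL) for 24 h. Cells lysed in 20 mM Tris-HCl pH 7.4 with protease inhibitors. Protein quantified by Lowry. Equal protein run on 7.5% and 12% SDS-PAGE, transferred to nitrocellulose and probed with anti-iNOS, anti-COX-2 and anti-actin antibodies, ECL detection.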

Data set [2] relates to BV-2. The experiment in a line: Antiinflammatory activity in […] BV2 cells assessed as inhibition of LPS-induced NO production preincubated for 3 hrs followed by LPS stimulation measured after 24 hrs by Griess assay. The class given is functional, cell-based. The method in brief:
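BV2 cells pretreated with compound for 3 h, then LPS (1 μg/mL) for 24 h. Nitrite in conditioned medium taken as NO indicator. Supernatant mixed 1:1 with Griess reagent (0.1% N-(1-naphthyl)ethylenediamine, 1% sulfanilamide in 5% phosphoric acid), 10 min at room temperature. A540 read. Concentration from a sodium nitrite standard curve made in phenol red-free DMEM. IC50 reported.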
On the technique in general: Nitrite, measured by Griess reagent, commonly stands in for NO production.

Data set [3] relates to BV-2. The experiment in a line: Antiinflammatory activity in LPS-induced mouse BV2 cells assessed as inhibition of TNF-alpha mRNA expression level preincubated for 3 hrs followed by LPS stimulation measured after 6 hrs by qRT-PCR analysis.
In data set [4] the test system is BV-2. The experiment in a line: Antiinflammatory activity in LPS-induced […] BV2 cells assessed as inhibition of IL-6 mRNA expression level preincubated for 3 hrs followed by LPS stimulation measured after 6 hrs by qRT-PCR analysis. It is filed as functional, cell-based. The method in brief: (§2)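 BV2 microglia in DMEM with 10% heat-inactivated FBS, penicillin/streptomycin and 2 mM L-glutamine, 37 °C, 5% CO2. Cells incubated with compound for 3 h, then LPS (1 μg/mL) for 6 h. Il1b, Il6 and Tnf mRNA measured by RT-qPCR with GAPDH as endogenous control. Relative expression by comparative Ct (2−ΔΔCt). Mean of three independent experiments.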
For orientation: In qPCR the cycle at which signal appears reflects the starting amount.

Data set [5] deals with BV-2. The experiment in a line: Antiinflammatory activity in […] BV2 cells assessed as inhibition of LPS-induced PGE2 production preincubated for 3 hrs followed by LPS stimulation measured after 24 hrs by ELISA. It is filed as functional, cell-based. The method in brief:
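Pretreatment of BV2 cells with compound for 3 h, then LPS (1 μg/mL) stimulation for 24 h. PGE2 in culture medium measured by ELISA/enzyme immunoassay kit.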

Data set [6] concerns BV-2. The experiment in a line: Cytotoxicity against […] BV2 cells assessed as reduction in cell viability up to 40 uM after 24 hrs by MTT assay. The class given is cell-based. The following applies: bv-2, 24 h. The method in brief: (§3)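 BV2 cells (1 × 10^5 cells/well) exposed to compound for 24 h, at concentrations up to 80 μM. MTT added to 0.5 mg/mL final for 3 h. Formazan dissolved in acidic 2-propanol and read at 540 nm. Untreated cells set as 100% viability.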
For orientation: Tetrazolium assays rely on reduction of a dye to a coloured formazan, in cell work by metabolically active cells.

The test system of data set [7] is BV-2. Briefly: Antiinflammatory activity in LPS-induced […] BV2 cells assessed as inhibition of IL-1beta mRNA expression level preincubated for 3 hrs followed by LPS stimulation measured after 6 hrs by qRT-PCR analysis. It is filed as functional, cell-based. The method in brief:
as §2

Data set [8] deals with BV-2. Briefly: Cytotoxicity against […] BV2 cells assessed as reduction in cell viability up to 80 uM after 24 hrs by MTT assay. It is filed as cell-based. The following applies: bv-2, 24 h. The method in brief: as §3
Data set [9] concerns BV-2. Briefly: Inhibition of iNOS protein expression level in LPS-induced […] BV2 cells preincubated for 3 hrs followed by LPS stimulation measured after 24 hrs by Western blot analysis. It is filed as functional, cell-based. The method in brief: as §1

Calls of active or inactive are those of the source. The calls are words filed in the database; no cut-off is given here.

A word on the IC50: it is the concentration that inhibits the measured activity by half. With `CCCCCCCC[C@H](O)c1cc(OC)c(CO)c(=O)o1`, the inhibition entry in the data set on BV-2 [1], in the data set on BV-2 [3], with BV-2 [4], in the data set with BV-2 [5], in the data set on BV-2 [7] and in the data set on BV-2 [9] was “Dose-dependent effect” each time. Also, the IC50 in the data set on BV-2 [2] (Mus musculus) was 15 µM. Further, the Activity result in the data set with BV-2 [6] is given as “Non-Toxic”; in the data set on BV-2 [8], “Toxic”.

Turning to `COc1cc([C@@H](O)CCCCCC[C@@H](C)O)oc(=O)c1CO`, the inhibition result in the data set with BV-2 [2] is “inactive”.
